# Kir21 block: inhibitors of mouse Kir2.1 inward-rectifier potassium channel; P35561; HEK293-Kir2.1, FluxOR thallium flux fluorescence; stronger effect = lower value; B-score at 10 µM; 310,000 compounds, 0.85% hits; AID 1672;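 active = fluorescence ratio B-score at or below minus 3 SD of library scores, with starting-brightness B-score within 2 SD, cut at about -4.2 in these data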;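 also: channel flux triggered by added potassium and thallium sulfate stimulus; B-score of peak minus minimum fluorescence over baseline after thallium stimulus; more negative B-score means stronger Kir2.1 block with less thallium influx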
# Target sequence (P35561 whole entry, looked up): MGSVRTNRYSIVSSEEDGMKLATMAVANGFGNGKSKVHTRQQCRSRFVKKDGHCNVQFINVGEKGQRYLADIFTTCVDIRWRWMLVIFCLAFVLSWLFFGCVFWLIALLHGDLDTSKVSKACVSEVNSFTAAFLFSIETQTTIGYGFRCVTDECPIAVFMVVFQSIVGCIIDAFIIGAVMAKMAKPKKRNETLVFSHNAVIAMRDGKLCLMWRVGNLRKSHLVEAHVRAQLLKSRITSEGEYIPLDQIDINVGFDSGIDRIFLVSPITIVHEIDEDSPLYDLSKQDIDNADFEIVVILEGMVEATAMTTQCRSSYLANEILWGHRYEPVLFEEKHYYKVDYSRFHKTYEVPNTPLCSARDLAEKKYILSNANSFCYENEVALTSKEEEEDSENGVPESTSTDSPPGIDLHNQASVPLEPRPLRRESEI
# MrgX1 antag: blocks BAM8-22 activation of human MrgX1 receptor | MRGX1-HEK293 calcium flux, Fluo-4, BAM8-22 antagonism; stronger effect = lower value | B-score at 10 µM | 310,000 compounds, 1.3% hits;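 active = calcium-response B-score plate-corrected more than 3 library SD below zero, starting fluorescence within 5 deviations, no agonist response on first addition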;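 also: peak minus trough fluorescence over baseline after final BAM8-22 challenge near maximal dose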
# Target sequence (Q96LB2 whole entry, looked up): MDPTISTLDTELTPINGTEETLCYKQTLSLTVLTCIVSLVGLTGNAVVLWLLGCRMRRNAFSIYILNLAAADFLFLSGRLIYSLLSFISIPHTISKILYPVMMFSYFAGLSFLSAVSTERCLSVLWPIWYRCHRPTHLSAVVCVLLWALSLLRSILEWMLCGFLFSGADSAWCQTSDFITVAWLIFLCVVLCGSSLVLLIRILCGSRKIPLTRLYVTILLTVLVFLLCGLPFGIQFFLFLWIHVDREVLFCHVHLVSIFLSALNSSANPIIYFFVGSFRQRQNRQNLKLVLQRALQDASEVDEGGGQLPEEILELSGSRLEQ
# RGS4 act: potentiators or activators of RGS4; HEK293 M3R/inducible RGS4, carbachol calcium flux Fluo4; stronger effect = lower value; AID 463111; 310,000 compounds, 0.92% hits; B-score at 10 µM;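 active = B-score of the integrated calcium signal more than 4 SD below the library mean, with starting fluorescence not abnormally high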;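 also: negative B-score means reduced calcium response which marks RGS4 activation or potentiation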
#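 Material: M3R-expressing HEK293 line, RGS4 induced by doxycycline | Schedule: Overnight RGS4 induction, 30 min dye load 37 °C, 20 min compound RT | Measured by: Fluo4 fluorescence kinetic imaging of calcium | Read-out: Integrated calcium ratio converted to B score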
# RGS4 block: human RGS4 inhibition | HEK293 M3R/RGS4 inducible, Fluo-4 calcium flux; stronger effect = higher value; triggered by carbachol at its EC20 | B-score at 10 µM | P49798 | 310,000 compounds, 0.45% hits;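 active = B-score, a plate-corrected calcium signal, over three deviations above library mean, with baseline fluorescence within five deviations of library mean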;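 also: RGS4 expression induced by doxycycline in cells with stable M3 receptor; B-score is computed from the integrated fluorescence ratio over baseline after carbachol; higher B-score means a larger calcium signal and so more RGS4 inhibition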
# MrgX1 PAM: human MrgX1 positive allosteric modulation, primary screen; B-score at 10 µM; MrgX1-HEK293, Fluo-4 calcium flux, FDSS; stronger effect = higher value; 310,000 compounds, 0.63% hits;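 active = plate-corrected calcium response at least 3 library SD above typical, normal starting fluorescence, not activating the receptor alone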;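 also: compound read alongside a low EC10 to EC30 dose of BAM8-22 agonist; peak minus trough fluorescence over baseline measured at the second addition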
# MrgX1 agonist: human MrgX1 receptor agonism, primary screen; Q96LB2; MrgX1-HEK293 cells, Fluo-4 calcium fluorescence, agonist mode; stronger effect = higher value; B-score at 10 µM; 310,000 compounds, 0.44% hits;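 active = calcium response B-score plate-corrected fluorescence ratio at least 3 library SD, with starting fluorescence B-score inside 5 SD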
#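 Assay system: MrgX1-expressing HEK293 cells / Amount: fifteen thousand cells per well / Doses: test compound in the initial addition of three / Timing: cells plated overnight, dye loaded 0.5 h 37 °C, 0.5 h room temperature / Technique: kinetic calcium dye fluorescence, Fluo-4 NW / Control set: positive and negative controls per plate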
# MrgX1 ant reconf: human MrgX1 receptor antagonism, re-confirmation screen; shares compounds with MrgX1 antag; MrgX1-HEK293, BAM8-22 calcium flux, Fluo-4; stronger effect = lower value; remaining BAM8-22 calcium response % of control (stronger effect = lower value), % at 10 µM; 2,300 compounds, 19% hits; AID 602420;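 active = remaining agonist calcium response no higher than 100% minus 3 SD of agonist-only control wells, with starting fluorescence near control levels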;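 also: agonist BAM8-22 given at a near maximal EC90 to ECmax level; peak minus minimum fluorescence divided by baseline after agonist addition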
# HEK293 Ca flux: activity in parental HEK293 cells lacking MrgX1. shares compounds with MrgX1 antag. Fluo-4 calcium fluorescence, FDSS. fluorescence ratio F(max-min)/F0 at 10 µM. 4,000 compounds, 2% hits. AID 624111;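 active = duplicate-averaged calcium fluorescence ratio at least three times the standard deviation of buffer wells, a nonspecific response in parental cells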
# HEK293 Ca counter: activity in parental HEK293 cells without MrgX1 | fluorescence ratio F(max-min)/F0 at 10 µM | 4,000 compounds, 0.4% hits | shares compounds with MrgX1 antag | AID 624114 | parental HEK293 calcium flux, Fluo-4 fluorescence ratio; stronger effect = higher value;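 active = calcium fluorescence ratio, averaged over duplicates, at least 3 SD of the buffer-well ratio, meaning a nonspecific response in receptor-free cells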;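 also: untransfected parental HEK293 lacking MrgX1 used as counterscreen for MrgX1 allosteric activators; fluorescence change taken during the second addition on a kinetic imager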
# HEK293 Ca cntr2: MrgX1 activator counter-screen hit in parental HEK293 cells; shares compounds with MrgX1 antag; Fluo-4 calcium fluorescence (FDSS); stronger effect = higher value; fluorescence ratio F(max-min)/F0 at 10 µM; 4,000 compounds, 8.7% hits; AID 624115;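 active = calcium fluorescence ratio at least three times the spread of buffer wells, meaning a non-specific response in parental cells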
# Numbers without * were called inactive; i = inactive; nt = no result shown. The list is not random: actives were taken first. Their share in the collection is about 4.1%.
SMILES,Kir21 block,MrgX1 antag,RGS4 act,RGS4 block,MrgX1 PAM,MrgX1 agonist,MrgX1 ant reconf,HEK293 Ca flux,HEK293 Ca counter,HEK293 Ca cntr2
COCc1cc(=O)[nH]c(=S)[nH]1,-0.56,-7.1*,i,i,i,i,i,i,i,i
CCOc1ccc(CCNC(=O)c2cccc3c2C(=O)N(CCOC)C3)cc1OCC,-0.03,i,i,i,i,i,nt,nt,nt,nt
Cc1cnc(Sc2ncccc2[N+](=O)[O-])nc1,-1.5,i,i,i,i,i,nt,nt,nt,nt
O=C1OC(N2C(=O)CC[C@H]2C(=O)NCC2CCCO2)c2ccccc21 (some centres undefined),0.08,i,i,i,i,i,nt,nt,nt,nt
COc1ccc(CCNC(=O)CSc2ccc(NC(C)=O)cc2)cc1OC,0.23,i,i,i,i,i,nt,nt,nt,nt
COc1ccc(-c2nn(-c3ccccc3)cc2N)cc1,-0.06,i,i,i,i,i,nt,nt,nt,nt
CCN1CSC(=S)N(Cc2ccc(OC)cc2)C1,-0.75,i,i,i,i,i,nt,nt,nt,nt
CCOC(=O)c1ccc(NC(=O)c2ccc(C)c(S(=O)(=O)N3CCOCC3)c2)cc1,0.06,-11*,i,i,i,i,21%*,i,i,i
COc1ccc(OCC(=O)OC2CCN(C)CC2)cc1,0.19,i,i,i,i,i,nt,nt,nt,nt
C=C1CCN([C@@H](C)C(=O)OCc2cccc(C)c2)S(=O)(=O)c2ccccc21,-0.1,-11*,i,i,i,i,i,i,i,i
O=C(CNS(=O)(=O)c1cccc2nsnc12)NCc1ccc(Cl)cc1,0.56,-7.3*,i,i,i,i,61%*,i,i,i
CCS(=O)(=O)N1CCC(C(=O)NCc2ccc(OC)cc2)CC1,-0.48,-6.3*,i,i,i,i,i,i,i,i
CCCCCCCCCCOC(=O)Cn1c(COc2ccc(Cl)cc2)[n+](C)c2ccccc21,-8.9,-10*,i,i,i,i,i,i,i,i
CN(C)C1=NC[C@H](Cc2ccccc2)N1CCCC1CCCC1,nt,-5.6*,nt,nt,i,i,i,i,i,i
O=C(c1nc2ccccc2s1)N1CCN(c2ccccn2)CC1,nt,i,nt,nt,i,i,nt,nt,nt,nt
Cc1cccc(N=Nc2c(N)n[nH]c2-c2ccc(Cl)cc2)c1,1.2,i,i,i,i,i,nt,nt,nt,nt
O=C(Nc1ccc(OC(F)(F)F)cc1)Oc1ccccc1N1CCCCC1,-0.99,-5.4*,i,i,i,i,i,i,i,i
CCCSc1nnc(NC(=O)Nc2ccc(F)cc2)s1,-1.4,-5.6*,i,i,i,i,71%*,i,i,i
O=C(NCCc1ccccc1)Nc1cccc(Cl)c1,0.88,-7*,i,i,i,i,i,i,i,i
CC(=O)c1cc2c(cc1NC(=O)CSc1nc3ccccc3[nH]1)OCO2,1.1,-6.6*,i,i,i,i,75%*,i,i,i
Cc1ccccc1CN1CCN(S(=O)(=O)c2cccc3nsnc23)CC1,1.1,-11*,i,i,i,i,i,i,i,i
CC(C)(C)c1ccc(S(=O)(=O)N2CCC(c3nc4ccc(Cl)cc4[nH]3)CC2)cc1,2.1,-6*,i,i,i,i,i,i,i,i
COCCN1Cc2cccc(C(=O)Nc3cccnc3)c2C1=O,nt,i,nt,nt,i,i,nt,nt,nt,nt
O=C(O)/C=C\C(=O)Nc1ccc(Oc2ccccc2)cc1,1.3,i,i,i,i,i,nt,nt,nt,nt
COc1ccc(-n2c(=S)[nH]c3cc(C(=O)Nc4ccc(C)c(F)c4)ccc3c2=O)c(OC)c1,-0.39,-5*,i,i,i,i,i,i,i,i
SMILES,Kir21 block,MrgX1 antag,RGS4 act,RGS4 block,MrgX1 PAM,MrgX1 agonist,MrgX1 ant reconf,HEK293 Ca flux,HEK293 Ca counter,HEK293 Ca cntr2
CC1=NN(c2ccc([N+](=O)[O-])cc2)C(=O)/C1=C\N(C)C,-0.21,i,i,i,i,i,nt,nt,nt,nt
Cc1ccccc1N(CC(=O)N1CCN(c2ccccc2)CC1)S(C)(=O)=O,1.1,-7.7*,i,i,i,i,i,i,i,i
COc1cccc(N=C2NC(=O)/C(=C/c3cc([N+](=O)[O-])ccc3O)S2)c1,-0.36,-11*,i,i,i,i,i,i,i,i
O=C(Nc1ccccc1C(=O)N1CCCC1)C1CCN(c2ncccn2)CC1,0.68,-7.2*,i,i,i,i,i,i,i,i
Cc1cccc(N2CCN(C(=O)Cc3cn(C)c4ccccc34)CC2)c1C,0.04,-4.7*,i,i,i,i,81%*,i,i,i
O=C(Nc1nc(-c2ccc3c(c2)OCCO3)cs1)c1ccco1,1.3,i,i,i,i,i,nt,nt,nt,nt
CCOC(=O)[C@@H]1[C@H]2COc3cc(OC)ccc3[C@H]2N2C(=O)N(c3ccc(C)cc3)C(=O)[C@@]12C,-0.83,i,i,i,i,i,nt,nt,nt,nt
CCCc1nc2c(s1)CCc1onc(-c3ccc(Cl)cc3)c1-2,0.47,i,i,i,i,i,nt,nt,nt,nt
CC1CCN(C(=O)c2cc(F)c(F)cc2Cl)CC1,0.69,-5.2*,i,i,i,i,i,i,i,i
Cc1csc(NC(=O)CSc2[nH]c(=O)ncc2C)n1,2.4,i,i,i,i,i,nt,nt,nt,nt
Cc1cc(NC(=O)COc2cccnc2[N+](=O)[O-])no1,0.8,i,i,i,i,i,nt,nt,nt,nt
COc1ccc(C(=O)CC(=O)C(=O)Nc2ccc(OC)c(Cl)c2)cc1,-2.2,-5.1*,i,i,i,i,i,i,i,i
Cc1ccc(S(=O)(=O)Cn2nnnc2C(C(C)C)N2CCN(Cc3ccco3)CC2)cc1 (centres undefined),0.25,-5.7*,i,i,i,i,i,i,i,i

# Screens deposited in PubChem BioAssay by Johns Hopkins Ion Channel Center.
